# PubChem BioAssay
# Calls of active or inactive are those of the source.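 The calls were made as follows, unless noted: active = fluorescence slope after compound addition differing from the mean of all tested samples at 99.7% confidence, mostly higher but some lower; inactive = the rest.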
# Tests used:
# [1] = inhibitors of TNFa-induced NFkB p65 translocation, primary screen, imaging, HUVEC, MLSMR starter and 10KST1 sets (AID 438;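 active = inhibition above 20% together with a positive visual image hit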;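 also: compound added about 3h40 before a 20 min TNFalpha stimulation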;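 as to inhibition: signal is the nuclear over cytoplasmic p65 intensity ratio per well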); conditions: HUVEC TNFa-induced p65 nuclear translocation; cell count: measured here: nuclei count (cytotoxicity indicator), at 2.08 µM; inhibition: at 2 µM, stronger effect = higher value, 0% TNFa-plus-vehicle, 100% no-TNFa wells
# [2] = inhibitors of mutant huntingtin aggregation, primary screen, imaging, exon1htt(103Q)mCFP cells, high-content imaging (AID 483;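 active = visual image review flags a hit and inhibition of aggregation exceeds 20%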;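 also: compound exposure lasted 3 days before fixation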;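 as to nuclei count: percent of the per-plate median nuclei count of sample wells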); conditions: exon1htt(103Q)mCFP cell line, aggregate imaging, at 2 µM; inhibition of aggregation: stronger effect = higher value; nuclei count: measured here: cell count, toxicity
# [3] = inhibitors of E-selectin induction by TNFa, primary screen, imaging, HUVEC, immunofluorescence, MLSMR starter and 10KST1 sets (AID 487;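 active = visually confirmed hit in the image check and inhibition above 20%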;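 as to inhibition: signal is fraction of cell area covered by stained E-selectin grains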;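 as to nuclei count: 100% = median nuclei count of all wells on the same plate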); conditions: HUVEC TNFalpha-induced E-selectin immunofluorescence imaging, at 2 µM; inhibition: stronger effect = higher value; nuclei count: measured here: cell number, toxicity
# [4] = target: Voltage-gated potassium channel subunit beta-2 (Rattus norvegicus) (UniProt P62483); assay: KvBeta enzyme negative modulators, primary screen, biochemical, NADPH fluorescence (AID 622;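 active = fluorescence slope higher than the sample average by over 3 SD, cut at about -0.22 in these data, passing the limit was not always enough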;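 also: slope of raw intensity against log time taken from 70 to 1610 s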); conditions: recombinant KvBeta, 4-cyanobenzaldehyde reduction, at 10 µM, stronger effect = higher value
# [5] = target: Voltage-gated potassium channel subunit beta-2 (Rattus norvegicus) (UniProt P62483); assay: KvBeta positive modulators, primary screen, biochemical, NADPH fluorescence (AID 623;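 active = NADPH fluorescence slope more negative than the mean of all samples by about 3 SD, 99.7% confidence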;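 also: fluorescence intensity change per second fitted from 20 to 320 s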); conditions: Recombinant KvBeta, NADPH fluorescence decrease slope, 10 min; at 10 µM; stronger effect = lower value
# [6] = target: Muscarinic acetylcholine receptor M4 (Homo sapiens) (UniProt P08173); assay: compounds altering M4/GIRK thallium flux, either direction, primary screen, M4 allosteric agonist project, cell-based, HEK293 M4/GIRK, BTC-AM (AID 625); conditions: at 10 µM, actives lie on both sides;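 also: thallium influx through GIRK channels coupled to M4 in HEK293 cells with BTC-AM dye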
# In short: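 Material: M4/GIRK1/GIRK2 stable HEK293 cell line. Medium: pH 7.3 thallium assay buffer. Dosing: single compound concentration, 10 µM final. Schedule: 1 h dye loading, 2 min kinetic read. Measured by: kinetic fluorescence with BTC-AM dye. Read-out: post-addition slope, 15–24 s, of baseline-normalized fluorescence. Benchmarks: carbachol and DMSO controls.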
# [7] = inhibitors of Sendai virus-induced IRF3 signaling, primary screen, TLR/RLR signaling modifier project, cell-based, Sendai virus stimulus, luciferase, 10K MLSCN set (AID 602276;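 active = inhibition at or above 50% at 10 µM; inactive = inhibition below 50%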;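 also: firefly luciferase from ISG56 promoter only with Renilla not read in this screen; 0% = Sendai virus plus DMSO and 100% = medium plus DMSO without virus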); conditions: HEK293 RL24 IRF3 luciferase reporter, at 10 µM, stronger effect = higher value
# [8] = inhibitors of poly I:C-induced TLR3 signaling, primary screen, cell-based, poly I:C stimulus, luciferase, 10K MLSCN set (AID 602277;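 active = inhibition of the reporter signal at or above 50%; inactive = inhibition below 50%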); conditions: HEK293-TLR3 RL24 IRF3 luciferase reporter, at 10 µM, stronger effect = higher value
# Sequence of Voltage-gated potassium channel subunit beta-2 (Rattus norvegicus) (P62483 whole entry, looked up): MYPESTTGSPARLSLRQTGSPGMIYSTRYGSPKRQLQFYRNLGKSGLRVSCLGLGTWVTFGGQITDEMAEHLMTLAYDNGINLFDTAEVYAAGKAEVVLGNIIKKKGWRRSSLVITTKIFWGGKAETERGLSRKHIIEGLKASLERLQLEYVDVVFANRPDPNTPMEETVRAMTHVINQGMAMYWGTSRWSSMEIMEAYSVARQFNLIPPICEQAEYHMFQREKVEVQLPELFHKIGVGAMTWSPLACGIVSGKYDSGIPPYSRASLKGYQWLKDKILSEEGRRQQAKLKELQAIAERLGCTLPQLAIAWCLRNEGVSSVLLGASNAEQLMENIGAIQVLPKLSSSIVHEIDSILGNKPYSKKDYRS
# Sequence of Muscarinic acetylcholine receptor M4 (Homo sapiens) (P08173 whole entry, looked up): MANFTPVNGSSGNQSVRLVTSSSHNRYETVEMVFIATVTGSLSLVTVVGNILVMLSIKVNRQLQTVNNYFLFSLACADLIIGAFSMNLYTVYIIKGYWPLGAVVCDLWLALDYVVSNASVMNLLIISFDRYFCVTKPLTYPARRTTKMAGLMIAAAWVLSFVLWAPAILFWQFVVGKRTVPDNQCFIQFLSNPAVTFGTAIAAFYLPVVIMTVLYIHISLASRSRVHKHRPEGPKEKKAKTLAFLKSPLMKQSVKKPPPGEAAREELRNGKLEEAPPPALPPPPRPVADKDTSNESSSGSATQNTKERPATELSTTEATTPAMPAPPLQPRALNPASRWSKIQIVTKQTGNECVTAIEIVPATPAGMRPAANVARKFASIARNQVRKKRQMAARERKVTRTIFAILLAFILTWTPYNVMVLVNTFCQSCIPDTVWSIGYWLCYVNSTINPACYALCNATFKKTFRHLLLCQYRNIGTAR
SMILES,cell count [1],inhibition [1],inhibition of aggregation [2],nuclei count [2] [%],inhibition [3],nuclei count [3] [%],fluorescence slope [4],NADPH fluorescence slope [5],fluorescence slope [6],inhibition [7],inhibition [8]
O=C(C1CC1)N1CCc2cc(S(=O)(=O)N(CCO)Cc3ccccc3)ccc21,612,7.7% (inactive),-16% (inactive),108,-91% (inactive),122,-0.498 (inactive),0.000108 (inactive),0.00651 (inactive),-3.85% (inactive),-12.4% (inactive)
COc1nc2ccc(C)cc2cc1-c1noc(-c2cccnc2)n1,243,-0.9% (inactive),3.8% (inactive),62.9,-71.7% (inactive),109,-0.456 (inactive),3.8e-06 (inactive),0.0055 (inactive),6.17% (inactive),-7.44% (inactive)
CCCCNC(=O)OC(C)CNC(=O)Oc1cccc(C)c1 (centres undefined),482,7.6% (inactive),13.4% (inactive),92.7,41.7% (inactive),74.5,-0.471 (inactive),-2.9e-05 (inactive),0.00498 (inactive),22.3% (inactive),15.6% (inactive)
COc1ccccc1-c1cc(C(=O)NCCCn2ccnc2)no1,459,-15.2% (inactive),-15.7% (inactive),106,49.5% (inactive),90,-0.291 (inactive),-2.7e-05 (inactive),0.00777 (inactive),5.02% (inactive),36% (inactive)
O=C1CC(c2ccc(Cl)cc2)n2nc(N3C(=O)c4ccccc4C3=O)nc2N1 (centres undefined),346,11.4% (inactive),-2.1% (inactive),104,30.5% (inactive),98.9,-0.587 (inactive),-3.9e-05 (inactive),0.00353 (inactive),16.6% (inactive),24.4% (inactive)
COC(=O)c1cc(NS(=O)(=O)c2ccc3c(c2)CCC(=O)N3)cc(C(=O)OC)c1,384,-2.9% (inactive),-24.1% (inactive),108,-255% (inactive),115,-0.464 (inactive),2.6e-05 (inactive),0.00663 (inactive),-11.6% (inactive),79.6% (active)
CCOC(=O)/C=C(\C)Sc1cc(=O)oc2ccccc12,571,18.4% (inactive),-8.4% (inactive),93.3,-103% (inactive),126,-0.549 (inactive),-6e-05 (inactive),0.00418 (inactive),25.8% (inactive),47.5% (inactive)
CC(C(=O)NCc1cccnc1)N1C(=O)c2ccccc2C1=O (centres undefined),783,5.5% (inactive),3.6% (inactive),105,-39.6% (inactive),132,-0.607 (inactive),1.7e-05 (inactive),0.00555 (inactive),-0.398% (inactive),10.3% (inactive)
COc1ccc(Cc2nc3ccc(S(N)(=O)=O)cc3[nH]2)cc1OC,423,-22.9% (inactive),18.8% (inactive),58.6,75.1% (active),59.2,-0.553 (inactive),-2.6e-05 (inactive),0.00712 (inactive),9.58% (inactive),8.25% (inactive)
O=C(NCc1ccc(Cl)cc1)c1ccc(COCC(F)(F)F)o1,702,-3.9% (inactive),-3.7% (inactive),91.3,-28.9% (inactive),101,-0.421 (inactive),-0.00041 (inactive),0.00521 (inactive),-1.43% (inactive),-15.5% (inactive)
Cc1ccc(S(=O)(=O)NC(C(=O)OCC(=O)NC2CCS(=O)(=O)C2)C(C)C)cc1 (centres undefined),654,-10.1% (inactive),9.6% (inactive),93.4,-40.2% (inactive),109,-0.578 (inactive),9.1e-06 (inactive),0.0094 (inactive),-14% (inactive),18.4% (inactive)
CN(c1cccc(NC(=O)COc2ccccc2)c1)S(C)(=O)=O,226,7.2% (inactive),21.6% (inactive),91.6,-143% (inactive),111,-0.49 (inactive),6.4e-05 (inactive),0.00411 (inactive),-58.9% (inactive),-120% (inactive)
O=C(CSc1nnc(Cn2nnc(-c3ccccc3)n2)n1-c1ccccc1)Nc1ccc(F)cc1,626,-9.3% (inactive),-10.3% (inactive),101,-114% (inactive),111,-0.573 (inactive),-6e-05 (inactive),0.00351 (inactive),10.9% (inactive),14.9% (inactive)
Cc1[nH]n2c(=O)cc(Cc3ccccc3)nc2c1C#N,786,-6.7% (inactive),8.8% (inactive),106,-15.8% (inactive),100,-0.538 (inactive),-3.6e-05 (inactive),0.00532 (inactive),15.1% (inactive),22% (inactive)
